Measurements from different studies.
Lines come from different studies, so protocols differ.
Route: oral

Compound	test system	conditions	concentration
CCc1cc(-c2noc(-c3cc(OC)nc(C4CCCC4)c3)n2)cc(C)c1OC[C@@H](O)CO	Wistar rat, plasma	3 mg/kg, 3 h, single dose	0.235 µg/mL
Cc1ccc(-c2cc(C(F)(F)F)nn2-c2ccc(S(N)(=O)=O)cc2)cc1	male Sprague-Dawley rat, blood	20 mg/kg, 4 h	6.36 µM
COc1nc(-c2cc(C)c(N[C@@H](C)c3cc(F)cc(F)c3)nn2)ccc1-n1cnc(C)c1	male Sprague-Dawley rat, CSF	5 mg/kg, 4 h, multiple doses, once daily	0.0153 µg/mL
Cc1noc(C)c1Cn1cc(N2C(=O)CN(Cc3cccc(O)c3)C2=O)cn1	male Sprague-Dawley rat, plasma	100 mg/kg, 4 h	0.0425 µg/mL
CCOC(=O)[C@@]12C[C@@H]1[C@@H](n1ccc3c(NC)nc(C#Cc4ccc(Cl)s4)nc31)[C@H](O)[C@@H]2O	male Sprague-Dawley rat, plasma	10 mg/kg, 15 min	0.0455 µg/mL
COc1ccc(C)c2sc(NC(=O)c3ccncc3)nc12	rat, brain	10 mg/kg, 1 h	~10 µM
CN(C(=O)n1cnc(-c2ccc[n+]([O-])c2)c1)C1CCCCC1	Wistar rat, plasma	10 mg/kg, 8 h	0.278 µg/mL
Cc1noc(C)c1Cn1cc(N2C(=O)N(Cc3cccc(O)c3)C(C)(C)C2=O)cn1	male Sprague-Dawley rat, plasma	100 mg/kg, 24 h, single dose	0 µg/mL
COc1ccc2c(=O)n(C)c(-c3ccccc3)nc2c1	male Sprague-Dawley rat, spleen	30 mg/kg, 4 h	0.00613 µg/mL
COc1cccc(-c2n[nH]c(SCc3ccccn3)n2)c1OC	male Sprague-Dawley rat, plasma	10 mg/kg, 30 min, single dose	21.4 µg/mL
